From PubChem BioAssay
H9c2 TAG inh – inhibitors of triacylglycerol accumulation; 230,000 compounds, 0.66% hits; H9c2 cells, Nile Red lipid (TAG) fluorescence; cells loaded with 200 µM oleic acid; inhibition, % at 12.5 µM;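 active = pattern-corrected inhibition of lipid staining of at least 50% with the nuclear-stain viability signal not falling by more than 50%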;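 note: 0% = DMSO wells and 100% = triacsin C control wells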
Calb FLC – affects C. albicans growth with fluconazole; AID 1979; 300,000 compounds, 0.57% hits; C. albicans CaCi-2 + fluconazole, Alamar Blue growth, 48 h; growth inhibition, % (concentration not given with the values);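 active = growth inhibition above about 58% in most replicates, limit read from the data, passing the limit was not always enough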;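 note: all wells also contain fluconazole at 8 µg/ml as a sub-toxic cotreatment; 0% = median of DMSO wells and 100% = median of geldanamycin control wells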
MC4R antagonist – antagonists of human melanocortin 4 receptor (MC4R). P32245. MC4R-expressing cells, MTII-stimulated cAMP, LANCE TR-FRET. inhibition, % at 6.5 µM. 360,000 compounds, 0.48% hits. AID 540295;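 active = inhibition above its plate's cutoff, the mean of tested wells on that plate plus 3 SD, cut at about 29% in these data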;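 note: 0% = Melanotan II alone and 100% = Melanotan II plus saturating MCL0020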
Target sequence (P32245 whole entry, looked up): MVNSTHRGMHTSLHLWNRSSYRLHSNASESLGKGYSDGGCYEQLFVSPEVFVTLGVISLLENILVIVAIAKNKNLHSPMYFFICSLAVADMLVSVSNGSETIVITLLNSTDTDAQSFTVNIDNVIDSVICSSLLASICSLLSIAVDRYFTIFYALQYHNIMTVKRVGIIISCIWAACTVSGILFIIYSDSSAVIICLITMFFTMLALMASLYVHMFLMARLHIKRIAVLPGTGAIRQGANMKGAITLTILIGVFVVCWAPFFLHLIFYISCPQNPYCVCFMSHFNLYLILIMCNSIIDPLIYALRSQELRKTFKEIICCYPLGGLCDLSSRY
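Material – human MC4R-expressing U2OS cells · Repeats – no replicates · Detection – TR-FRET with Eu-cAMP and labeled anti-cAMP, 671 nm · Times – compound 30 min, challenge 1 h, detection 1 h · Compound – single nominal compound dose of 6.5 µM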
MC4R barr agon – human MC4R agonism via beta-arrestin; U2OS MC4R beta-arrestin complementation, luminescence; percent of melanotan II response, DMSO zero; AID 540308; 360,000 compounds, 0.98% hits; P32245; activation, % at 8.9 µM;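 active = activation above a per-plate cutoff, the mean activation of sample wells on that plate plus 3 SD, cut at about 8% in these data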
Efflux pump mplx – antifungal efflux pump inhibition, Nile Red retention | inhibition, % at 10 µM | 330,000 compounds, 0.44% hits | S. cerevisiae Candida pump triplex;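 active = plate passing quality check with inhibition over a set limit, or well fluorescence over plate mean plus 4 SD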;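 note: Nile Red retained in pooled yeast measured as flow cytometry median fluorescence; 0% = buffer negative control and 100% = Enniatin B positive control; higher means more Nile Red kept so more efflux inhibition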
GalR3 antagonist – antagonists of human GalR3; HEK293 GalR3-CNG cAMP membrane potential fluorescence; galR3 body fused to GalR1 C-terminus; O60755; 360,000 compounds, 0.44% hits; inhibition, % at 3 µM;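 active = inhibition above the screen-wide average plus 3 SD, cut at about 13% in these data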;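 note: forskolin and galanin both at EC90 stimulate the cells; cAMP rise reported by CNG channel membrane potential dye signal; 0% = forskolin plus galanin with DMSO and 100% = forskolin alone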
cAMP nonselect – counter-screen for MC4R antagonists: nonselective cAMP signaling inhibitors. 1,600 compounds, 26% hits. shares compounds with MC4R antagonist. parental U2OS, forskolin cAMP, LANCE TR-FRET. inhibition, % at 6.5 µM;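 active = mean inhibition over triplicates above the low-control well mean plus 3 SD, set per campaign, cut at about 13% in these data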;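 note: signal is single emission at 671 nm which falls as cellular cAMP rises; 0% = forskolin-stimulated wells and 100% = buffer without forskolin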
MC4R cAMP antag – human MC4R cAMP antagonism confirmation; shares compounds with MC4R antagonist; MC4R-expressing cells, MTII-stimulated cAMP, TR-FRET; inhibition, % at 6.5 µM; 1,600 compounds, 27% hits; in the data active = inhibition above about 29%;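 note: 0% = agonist stimulated wells alone and 100% = agonist stimulated wells plus saturating reference antagonist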
Numbers without * were called inactive; u = inconclusive; x = not tested or not shown. Shown are actives, neighbours in structure and some others; about 2.9% of the full set was active somewhere.

SMILES	H9c2 TAG inh	Calb FLC	MC4R antagonist	MC4R barr agon	Efflux pump mplx	GalR3 antagonist	cAMP nonselect	MC4R cAMP antag
Cc1cc(C(=O)O)ccc1-n1c(C)cc(/C=C(/C#N)C(=O)Nc2ccccc2)c1C	x	8.7	31.3*	-1.2	0.1	-3.5	-1.4	-1.1
COc1ccc(-c2sc3ccc(N4CCOCC4)cc3c2-c2ccc(O)cc2)cc1	-4.5	x	16.6	2.3	-0.5	-8.6	x	x
Cn1c(=O)c2c(nc(Sc3n[nH]c(N)n3)n2Cc2ccccc2Cl)n(C)c1=O	x	-1.2	29.1*	1.4	0.1	-3.7	-0.2	-4.0
CSCCC(NC(=O)c1ccccc1Cl)C(=O)Nc1ccc(C)c(S(=O)(=O)N2CCOCC2)c1 (stereo not given)	3.7	-1.9	29.2*	3.0	-0.2	-3.9	8.4	12.6
CCCCC[C@@H](C)N1C[C@H](COCc2ccccc2)Oc2cc(N3CC[C@H](O)C3)ccc2S1(=O)=O	x	x	x	x	x	-6.8	x	x
COc1ccc(NC(=O)/C(Cl)=C(/Cl)S(=O)Cc2ccc(Cl)cc2)cn1 (stereo not given)	88.0*	x	76.4*	-7.1	x	34.9*	10.5	53.5*
Cc1ccc(Cc2cnc(NC(=O)CN3CCOCC3)s2)cc1Cl	x	7.6	5.8	-0.8	0.1	-3.0	x	x
COc1cccc(CNC(=O)[C@H]2CCCN2C(=O)[C@H]2CCCN2C(=O)c2cccc3ccccc23)c1	x	x	x	x	x	-4.2	x	x
O=C(NCCN1C(=O)S/C(=C\c2ccc(Cl)c([N+](=O)[O-])c2)C1=O)C1=COCCO1	15.6	x	29.1*	-3.8	0.0	-4.1	8.5	8.4
CN(C)CCCN(C(=O)COc1ccc(Cl)cc1)c1nc2ccc(F)cc2s1	9.9	-7.4	5.6	0.9	-0.2	-4.3	x	x
Cc1ccnc2nc(C(=O)OCC(=O)N3CCc4ccccc43)nn12	17.1	u	33.8*	-1.4	0.0	-7.7	-5.7	-9.9
Cc1ccc(C(=O)N2CCC[C@@H]2C(=O)N2CCC[C@H]2C(=O)NCc2ccccc2)cc1C	x	x	x	x	x	-3.4	x	x
N#CC(C#N)=C1C=CC=CN1/C(=C\c1ccco1)C(=O)c1ccc(Cl)cc1	x	x	33.7*	-3.3	-0.4	8.8	28.8*	43.2*
CC(C)Sc1cc(Cl)nc(NC(=O)Nc2ccccc2)n1	x	2.5	30.6*	-0.8	0.4	-10.6	17.0*	39.5*
COCCN1C[C@@H](CO)O[C@@H](n2cnc3c(N(C)C)ncnc32)C1	-6.0	x	-0.4	1.6	x	-5.7	x	x
CS(=O)(=O)c1ccc(C(=O)NCCN2C(=O)S/C(=C\c3cccnc3)C2=O)cc1[N+](=O)[O-]	17.2	20.5	32.4*	-1.8	0.0	-3.4	17.5*	32.9*
Cc1cc(S(=O)(=O)Nc2ccc(C(=O)NC3CC3)cc2)ccc1F	0.7	x	1.0	0.0	x	-8.8	x	x
Cc1cccc(C)c1C(O)c1ncc(-c2ccccc2F)[nH]1 (stereo not given)	-0.6	x	0.7	-2.5	x	-8.7	x	x
CCCc1ccc2c(C(F)(F)F)cc(C(F)(F)F)cc2n1	x	x	x	x	x	-2.4	x	x
Cc1ccc(C(O)c2ncc(-c3ccc(C(F)(F)F)cc3)[nH]2)cc1F (stereo not given)	-16.1	x	4.1	4.4	x	-5.0	x	x
Cc1ccc(S(=O)(=O)N2CCCCC2)cc1NC(=O)COC(=O)c1cc[n+]([O-])cc1	x	-13.5	29.1*	1.6	0.1	3.3	2.6	-4.3
COC(=O)CSc1nnc(-c2ccc(NS(=O)(=O)c3ccccc3)cc2)o1	-19.9	-1.9	67.9*	0.4	0.1	-8.3	11.8	37.1*
N#CC(C#N)=C1C=CC=CN1/C(=C\c1ccco1)C(=O)c1ccc(-c2ccccc2)cc1	75.4	x	31.2*	-4.1	0.2	-1.6	-0.5	12.7
Nc1ccc(C(=O)NN2C(=O)[C@H](Cl)C2c2ccc(Cl)cc2)cc1 (stereo not given in full)	13.4	x	36.6*	-0.5	x	-2.1	21.6*	19.3
COc1cc(NC(=O)c2cccc3c(-c4cnn(C)c4)coc23)cc(OC)c1OC	-9.2	x	46.1*	-0.6	x	-4.7	-1.3	10.6
